Assay [1] concerns the target T1, Glutamate NMDA receptor (Rattus norvegicus) (UniProt P35439+Q00959+Q00960+Q00961+Q62645+Q8VHN2+Q9R1M7). Kind of assay: Displacement of [3H]CPP from N-methyl-D-aspartate glutamate receptor of rat cortical membranes. Type of assay: cell membranes. Also on record: concentration or dose not given beside the values. The conditions noted are these: Membrane, concentration not given here. In a few lines: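 Membranes were crude synaptic membranes from whole brain, minus cerebellum and brainstem, of male Long-Evans rats. They were treated with 0.01% Triton X-100 (37 °C, 30 min) and washed in 50 mM Tris-HCl pH 7.6. Membranes (200-400 µg protein/mL) were incubated with 10 nM [3H]CPP for 15 min at 23 °C, in triplicate. Bound ligand was separated by centrifugation and counted by scintillation. IC50 was fitted by nonlinear least squares from four or more concentrations.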
On the technique in general: In a radioligand displacement assay an active substance lowers the binding of a labelled ligand.

Assay [2] addresses T1, Glutamate NMDA receptor (Rattus norvegicus). Kind of assay: Inhibitory activity evaluated by its ability to displace [3H]CPP from NMDA receptor in rat cortical membranes at 10E-4 concentration of the compound. In kind it is cell membranes. In short, it runs like this: (§1)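 Rat forebrain crude synaptic membranes were pretreated with Triton X-100 and washed in 50 mM Tris-HCl pH 7.6. Membranes (200-400 µg protein/mL) were incubated with 10 nM [3H]CPP and test agent for 15 min at 23 °C, in triplicate. Pellets were collected by centrifugation and counted. Percent inhibition = (T−S)/T×100, where T and S are specific binding without and with test agent.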

The species entered for another assay is Rattus norvegicus. Kind of assay: In vitro antagonist activity by its ability to inhibit glutamate-induced accumulation of [45Ca2+]- in cultured rat cortical neurons. Type of assay: functional. In short, it runs like this: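 Cortical neurons came from E18 Sprague-Dawley rat fetuses and were used 14-16 days after plating. Cells were held in Mg-free HBSS with 1.4 mM CaCl2, pH 7.4, at 37 °C and 5% CO2. They were exposed for 30 min to 100 µM L-glutamate (final) plus 45Ca2+ (2 µCi/mL) with test agent, then washed with saline, lysed in water and beta-counted. Baseline uptake without glutamate was subtracted. IC50 came from at least four half-log concentrations, with at least six replicates each.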

Assay [3] concerns the target Glutamate NMDA receptor. Briefly: Inhibitory activity evaluated by its ability to displace [3H]CPP from rat cortical membrane receptor at 10E-5 concentration of the compound. In short, it runs like this: (§2)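 Crude synaptic membranes from whole brain minus cerebellum and brainstem of male Long-Evans rats, treated with 0.01% Triton X-100 at 37 °C for 30 min and washed. Membranes (200-400 µg protein/mL) were incubated with 10 nM [3H]CPP in 50 mM Tris-HCl pH 7.6 for 15 min at 23 °C in triplicate. Bound ligand was separated by centrifugation and counted by liquid scintillation. Inhibition of specific binding was calculated as ((T−S)/T)×100.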

Assay [4] deals with Glutamate NMDA receptor. Briefly: Inhibitory activity evaluated by its ability to displace [3H]CPP from rat cortical membrane N-methyl-D-aspartate glutamate receptor at 10E-5 concentration of the compound. In a few lines:
as §2

The target in assay [5] is Glutamate NMDA receptor. Kind of assay: Inhibitory activity evaluated by its ability to displace [3H]CPP from N-methyl-D-aspartate glutamate receptor in rat cortical membranes at 10E-4 concentration of the compound. Type of assay: cell membranes. In short, it runs like this: as §1
The target of assay [6] is Glutamate NMDA receptor. Kind of assay: Inhibitory activity evaluated by its ability to displace [3H]CPP from N-methyl-D-aspartate glutamate receptor in rat cortical membranes at 10E-5 concentration of the compound. In kind it is cell membranes. In short, it runs like this: as §1

What is called inhibition is the share of the control response that was lost under treatment. In turn, `O=C(O)CNCCCCP(=O)(O)O` yielded an inhibition in assay [1] of 17%.
As to `O=C(O)CNCC[S+]([O-])CP(=O)(O)O` (stereo unspecified), in assay [1], the inhibition came to 4%.
In turn, `O=C(O)CNCc1cccc(P(=O)(O)O)c1` gave an inhibition in assay [2] of 21%.
In assay [1], `CC(NCc1cccc(CP(=O)(O)O)c1)C(=O)O` (stereo unspecified) registered an inhibition of 31%.
With `O=C(O)CNc1cccc(CCP(=O)(O)O)c1`, the inhibition in assay [1] was found to be 0%.
Take `O=C(O)CNCCCP(=O)(O)O`: the inhibition in assay [1] came to 3%.
In turn, `O=C(O)CNc1cccc(CCCP(=O)(O)O)c1` showed an inhibition in assay [1] of 5%.
With `O=C(O)CNc1ccccc1P(=O)(O)O`, the inhibition in assay [1] turned out to be 27%.
As to `CC(C)C(NCc1cccc(CP(=O)(O)O)c1)C(=O)O` (stereo unspecified), the inhibition in assay [1] worked out at 0%.
By IC50 is commonly meant the concentration that inhibits the measured activity by half. `O=C(O)CNCc1cccc(CP(=O)(O)O)c1`: the IC50 in the assay filed under Rattus norvegicus was determined as 40 µM; on Glutamate NMDA receptor [3] it was 2.4 µM.
Consider `CC(NCc1ccccc1CP(=O)(O)O)C(=O)O` (stereo unspecified), for which the inhibition in assay [1] turned out to be 4%.
With `O=C(O)CNCc1ccc(CP(=O)(O)O)cc1`, the values for the IC50 in the assay filed under Rattus norvegicus and on Glutamate NMDA receptor [3] were 59 µM and 2.3 µM, respectively.
For the compound `O=C(O)CNCc1ccccc1CP(=O)(O)O`, the inhibition in assay [2] worked out at 21%.
On to `O=C(O)CNC/C=C/CP(=O)(O)O`, for which the figures for the IC50 in the assay listed under Rattus norvegicus and on Glutamate NMDA receptor [3] were 16.7 µM and 1 µM, respectively.
Consider `O=C(O)CNCCSCP(=O)(O)O`, for which, in assay [1], the inhibition amounted to 60%.
`NC(CCCP(=O)(O)O)C(=O)O` (stereo unspecified): the IC50 in the assay listed under Rattus norvegicus is 6.1 µM.
`NC(CCCCCP(=O)(O)O)C(=O)O` (stereo unspecified) [AP-7] had an IC50 in the assay filed under Rattus norvegicus of 30 µM.
With `O=C(O)CNc1cccc(/C=C/CP(=O)(O)O)c1`, the inhibition in assay [1] was found to be 13%.
As to `O=C(O)C1CN(CP(=O)(O)O)CCN1` (stereo unspecified), the IC50 in the assay filed under Rattus norvegicus turned out to be 5.2 µM; at Glutamate NMDA receptor [3] it was 0.065 µM.
`O=C(O)CNCC/C=C\P(=O)(O)O`: the values for the IC50 in the assay listed under Rattus norvegicus and on Glutamate NMDA receptor [4] were 36 µM and 2.25 µM, respectively.
In assay [1], `O=C(O)CNc1ccccc1CP(=O)(O)O` registered an inhibition of 48%.
In the case of `O=C(O)CNCCc1cccc(CP(=O)(O)O)c1`, the IC50 came to 13.7 µM on Glutamate NMDA receptor [5] and 144 µM in the assay listed under Rattus norvegicus.
In the case of `O=C(O)CNCCP(=O)(O)O`, the inhibition in assay [1] was determined as 14%.
In the assay filed under Rattus norvegicus, `O=C(O)C1CN(CCCP(=O)(O)O)CCN1` (stereo unspecified) displayed an IC50 of 2.4 µM.
In turn, `O=C(O)CNc1ccccc1CCP(=O)(O)O` displayed an inhibition in assay [2] of 0%.
For `O=C(O)CNc1ccccc1C(=O)O`, in the assay filed under Rattus norvegicus, the IC50 is more than 250 µM.
On to `CC(NC/C=C\CP(=O)(O)O)C(=O)O` (stereo unspecified), for which the IC50 at Glutamate NMDA receptor [4] turned out to be 42.4 µM.
The compound `O=C(O)CNc1ccccc1/C=C/P(=O)(O)O` yielded an inhibition in assay [1] of 9%.
In the case of `N/C(=N\CC(=O)O)c1cccc(CP(=O)(O)O)c1`, the IC50 in the assay filed under Rattus norvegicus amounted to 137 µM; on Glutamate NMDA receptor [6], 18 µM.

Source of the values: ChEMBL document CHEMBL1125433, “Exploration of N-phosphonoalkyl-, N-phosphonoalkenyl-, and N-(phosphonoalkyl)phenyl-spaced alpha-amino acids as competitive N-methyl-D-aspartic acid antagonists” (J Med Chem, 1992).
